From PubChem BioAssay
This is a sample that favours compounds with a hit; in the whole collection about 4.7% have one here.
aSyn UTR inh = 5' untranslated region of α-synuclein, MLPCN primary screen; alpha-synuclein 5'UTR reporter, inhibitor activity; inhibition, % (tested at 7.5 µM); 0.82% of 300,000 active; in the data active = inhibition above about 60%;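 note: H4 neuroglioblastoma cells stably carrying SNCA 5'UTR luciferase fusion; 0% = DMSO wells and 100% = positive control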
Jurkat NFkB inh = lowers PMA/ionomycin-induced NF-kB signal in Jurkat cells; inhibition, % at 4 µM; AID 435003; PMA/ionomycin-induced NF-kB luciferase reporter, luminescence; 0.53% of 330,000 active; in the data active = inhibition above about 50%
IMP-1 inh = inhibitors of Pseudomonas aeruginosa IMP-1 metallo-beta-lactamase; 0.45% of 290,000 active; inhibition, % at 5.6 µM; AID 1556; purified IMP-1, nitrocefin hydrolysis, epi-absorbance fluorescence;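 active = inhibition above the mean plus 3 SD of all compounds in the same screening run, cut at about 4.5% in these data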;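 note: 0% = IMP-1 with DMSO and 100% = DMSO wells lacking enzyme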
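system = purified recombinant IMP-1 beta-lactamase | amount = 0.2 nM IMP-1, as dispensed | medium = HEPES buffer pH 7.1 with ZnSO4 and Brij 35 | times = 25 °C, 15 min preincubation, 25 min reaction | detection = plate fluorescence quenching by hydrolysis product, ex 480/em 530 nm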
VIM-2 inh = inhibitors of Pseudomonas aeruginosa VIM-2 metallo-beta-lactamase. purified VIM-2, nitrocefin hydrolysis, epi-absorbance fluorescence. 0.89% of 290,000 active. inhibition, % at 5.6 µM;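 active = inhibition above the mean of all tested compounds plus 3 SD, cutoff set per screening run, cut at about 7.5% in these data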;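 note: red hydrolysis product quenches plate fluorescence so inhibitors raise well fluorescence; 0% = enzyme with DMSO and 100% = DMSO without enzyme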
697 NFkB inh = lowers PMA/ionomycin-induced NF-kB signal in 697 B cells; 697 B-cell NF-kB luciferase reporter, 16 h; inhibition, % at 4 µM; 0.33% of 330,000 active; AID 435022; in the data active = inhibition above about 35%
Mdm2 MdmX PPI = human Mdm2/MdmX binding inhibition. AID 485346. inhibition, % at 8 µM. 3% of 330,000 active. SaOS-2 split-luciferase Mdm2/MdmX complementation, luminescence. O15151+Q00987;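 active = inhibition of at least 50% at 8 µM in the primary screen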
Jurkat NFkB conf = inhibitors of the PMA/ionomycin-induced NF-kB reporter in Jurkat cells, retest. shares compounds with Jurkat NFkB inh. Jurkat NF-kB luciferase, 16 h. inhibition, % at 4 µM. 27% of 2,700 active;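 active = inhibition reaching about 45% at 4 µM in either replicate, limit read from the data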;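 note: plate controls were PMA/ionomycin stimulated DMSO wells for no effect and unstimulated DMSO wells for full effect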
Active calls of the source: *.

Screening COC(=O)c1c(-c2cccnc2)csc1NC(=O)c1cc(C)on1 returned aSyn UTR inh -231, Jurkat NFkB inh -174, IMP-1 inh -3, VIM-2 inh 9.7*, 697 NFkB inh -210, Mdm2 MdmX PPI -149 and Jurkat NFkB conf -90.
For C=CCNC(=O)CSc1ncc2c(n1)-c1c(csc1SC)CC2 the results were aSyn UTR inh -16, Jurkat NFkB inh 0, IMP-1 inh 0, VIM-2 inh 1, 697 NFkB inh -11 and Mdm2 MdmX PPI 16.
`Brc1ccc(-c2cn3ccccc3n2)s1` gave aSyn UTR inh 22, Jurkat NFkB inh -166, IMP-1 inh -4, VIM-2 inh -2, 697 NFkB inh -245, Mdm2 MdmX PPI -92 and Jurkat NFkB conf -102.
`CCc1cc(=O)oc2cc(C)cc(OCC(=O)NCCN3CCOCC3)c12` gave aSyn UTR inh 14, Jurkat NFkB inh 7, IMP-1 inh 0, VIM-2 inh 4, 697 NFkB inh 1 and Mdm2 MdmX PPI 19.
NS(=O)(=O)c1ccc(N2N=C(c3ccccc3)CC2c2cccc(Br)c2)cc1 (stereo unspecified) was read as 697 NFkB inh 5 and Mdm2 MdmX PPI 28.
Cc1ccc(CNC(=O)C2CCN(c3nc(C)cc(C)n3)CC2)cc1 was read as aSyn UTR inh -4, Jurkat NFkB inh -4, 697 NFkB inh 8 and Mdm2 MdmX PPI 24.
Screening CCOC(=O)Cc1csc(NC(=S)NC(=O)c2ccccc2)n1 returned aSyn UTR inh -27, Jurkat NFkB inh -4, IMP-1 inh -4, VIM-2 inh 0, 697 NFkB inh -12 and Mdm2 MdmX PPI 0.
Screening Cc1cccc(-n2ncc3c(NC4CCCCC4)ncnc32)c1 returned aSyn UTR inh -90, Jurkat NFkB inh -156, IMP-1 inh -2, VIM-2 inh -3, 697 NFkB inh -235, Mdm2 MdmX PPI -114 and Jurkat NFkB conf -148.
Screening CCc1cc2c(C)ccc(C)c2nc1SCC(=O)Nc1c(C)[nH]c(=O)[nH]c1=O returned aSyn UTR inh 30, Jurkat NFkB inh 12, IMP-1 inh -1, VIM-2 inh -1, 697 NFkB inh -16 and Mdm2 MdmX PPI -12.
Cn1nnnc1SCc1nc2scc(-c3ccc(Cl)cc3)c2c(=O)[nH]1 was read as aSyn UTR inh 20, Jurkat NFkB inh 18, IMP-1 inh -3, VIM-2 inh -3, 697 NFkB inh -39 and Mdm2 MdmX PPI 20.
For Cn1c(C(=O)N2CCN(C3CCCCC3)CC2)cc2c(=O)n(C)c3ccccc3c21 the results were IMP-1 inh -2 and VIM-2 inh 3.
CCOC(=O)N1CCC(NC(=O)c2cc3c(=O)n(C)c4ccccc4c3n2C)CC1 was read as aSyn UTR inh 6, Jurkat NFkB inh 8, IMP-1 inh -3, VIM-2 inh 5, 697 NFkB inh 16 and Mdm2 MdmX PPI 6.
Screening CC(C)c1ccc(NC(=O)c2cccc(Br)c2)cc1 returned aSyn UTR inh -174, Jurkat NFkB inh -234, IMP-1 inh -3, VIM-2 inh -3, 697 NFkB inh -207, Mdm2 MdmX PPI -252 and Jurkat NFkB conf -106.
CN(Cc1cc([N+](=O)[O-])c2cccnc2c1O)C1CCCCC1 was read as aSyn UTR inh -3, Jurkat NFkB inh -23, IMP-1 inh -2, VIM-2 inh 0, 697 NFkB inh -18 and Mdm2 MdmX PPI 4.
For Cc1ccc(NCCC(=O)c2cccs2)cc1C the results were aSyn UTR inh -187, Jurkat NFkB inh -180, IMP-1 inh -2, VIM-2 inh 0, 697 NFkB inh -124, Mdm2 MdmX PPI -3 and Jurkat NFkB conf -7.
For Cc1ccc(CNC(=O)c2ccc(-n3cccc3)cc2)cc1 the results were aSyn UTR inh -3, IMP-1 inh -2 and VIM-2 inh -2.
For Cc1cc(-c2ccc(C)c(S(=O)(=O)N3CCN(c4ccc([N+](=O)[O-])cc4)CC3)c2)on1 the results were aSyn UTR inh -11, Jurkat NFkB inh 54*, IMP-1 inh -2, VIM-2 inh -4, 697 NFkB inh -9, Mdm2 MdmX PPI 14 and Jurkat NFkB conf 64*.
Screening Cc1ccc(S(=O)(=O)N(C)C)cc1NC(=O)CCCNC(=O)c1ccc(Cl)cc1 returned aSyn UTR inh -1, Jurkat NFkB inh -9, IMP-1 inh -3, VIM-2 inh 0, 697 NFkB inh 8 and Mdm2 MdmX PPI -7.
